In assay [1] the test system is Trichomonas vaginalis. As to the kind of experiment: Antitrichomonal activity against metronidazole-susceptible Trichomonas vaginalis clinical isolate by trypan blue staining-based cell counting. In kind it is functional. The method in brief: (§1)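 Log-phase trophozoites (grown 1 day in TYM medium with 10% heat-inactivated FBS, pH 6.8, under partial anaerobiosis at 37°C) seeded at 5 X 10³/well. Compounds dissolved in DMSO and serially diluted in TYM from 100 to 0.78 μg/ml; vehicle wells had 0.05% DMSO. Plates incubated anaerobically at 37°C, with viability followed by trypan blue counting. MIC taken at 24 h as the lowest concentration leaving all trophozoites nonviable.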

Assay [2] deals with Trichomonas vaginalis. Description: Antitrichomonal activity against metronidazole-resistant Trichomonas vaginalis ATCC 50143 by trypan blue staining-based cell counting. In kind it is functional. The method in brief: as §1
The test system of assay [3] is HeLa. As to the kind of experiment: Cytotoxicity against human HeLa cells after 24 hrs by MTT assay. The assay is classed as cell-based. Summed up:
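HeLa cells were kept in DMEM with 10% FBS at 37°C under 5% CO₂, then seeded at 5 X 10⁴/well and grown 24 h. Medium was replaced with compound dilutions starting at 1.0 mg/ml, with 0.05% DMSO in control wells, and cells were exposed for 24 h. MTT was then added, formazan was dissolved in DMSO, and OD was read at 540 nm.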
(In general: Tetrazolium assays rely on reduction of a dye to a coloured formazan, in cell work by metabolically active cells.)

For assay [4], the system named is Trichomonas vaginalis. As to the kind of experiment: Ratio of MIC for metronidazole-resistant Trichomonas vaginalis ATCC 50143 to metronidazole-susceptible Trichomonas vaginalis clinical isolate. The assay is classed as functional. Summed up:
(§2)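 Both T. vaginalis strains were grown in TYM medium (pH 6.8) with 10% heat-inactivated FBS, 2% vitamin mixture, penicillin and streptomycin, under partial anaerobiosis at 37°C. Log-phase trophozoites (5 X 10³/well) taken 1 day after subculture were exposed to twofold dilutions from 100 down to 0.78 μg/ml (from DMSO stocks), with 0.05% DMSO vehicle controls, anaerobically at 37°C. Viability was scored daily by trypan blue counting. MIC was the lowest concentration leaving all trophozoites nonviable at 24 h.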

The subject of assay [5] is Trichomonas vaginalis. Description: Ratio of metronidazole MIC to compound MIC for metronidazole-resistant Trichomonas vaginalis ATCC 50143 by trypan blue staining-based cell counting. In kind it is functional. Summed up: as §2

Values after ≈ are worked out from the molar mass of the structure shown.

Usually MIC stands for the smallest concentration in the dilution series that meets the test's criterion for growth inhibition. A high value points to a need for much substance. One may read the IC50 as the concentration that inhibits the measured activity by half. Lower therefore signals inhibition by little substance.

With `Cc1ncc([N+](=O)[O-])n1CCO` [METRONIDAZOLE], the MIC in assay [1] stood at 1.56 mg/L (≈ 9.11 µM); in assay [2], 12.5 mg/L (≈ 73 µM). Also, the IC50 in assay [3] is > 1000 mg/L. Further, the Ratio in assay [4] came out at 8.
With `Cc1ncc([N+](=O)[O-])n1CCOc1ccc(C(=O)/C=C/c2ccccc2)cc1`, the MIC in assay [1] amounted to 1.56 mg/L (≈ 4.13 µM); in assay [2], 50 mg/L (≈ 132 µM). The Ratio in assay [4] is reported as 4.
Regarding `Cc1ncc([N+](=O)[O-])n1CCOc1ccc(C(=O)/C=C/c2ccc([N+](=O)[O-])cc2)cc1`, the results for the MIC in assay [1] and in assay [2] were 1.56 mg/L (≈ 3.69 µM) and 6.25 mg/L (≈ 14.8 µM), respectively. The Ratio in assay [5] and in assay [4] was 2 in each case.
Turning to `Cc1ncc([N+](=O)[O-])n1CCOc1ccc(C(=O)/C=C/c2cccc(F)c2)cc1`, the results for the MIC in assay [1] and in assay [2] were 25 mg/L (≈ 63.2 µM) and 100 mg/L (≈ 253 µM), respectively.
On the same counts, the results for `COc1ccc(/C=C/C(=O)c2ccc(OCCn3c([N+](=O)[O-])cnc3C)cc2)cc1` are 3.12 mg/L (≈ 7.67 µM) and 25 mg/L (≈ 61.4 µM).
Taken in the same sequence, the figures for `Cc1ncc([N+](=O)[O-])n1CCOc1ccc(C(=O)/C=C/c2c(Cl)cccc2Cl)cc1` were 6.25 mg/L (≈ 14 µM) and 25 mg/L (≈ 56 µM).
Taken in the same sequence, the figures for `COc1ccc(OC)c(/C=C/C(=O)c2ccc(OCCn3c([N+](=O)[O-])cnc3C)cc2)c1` were 12.5 mg/L (≈ 28.6 µM) and 12.5 mg/L (≈ 28.6 µM).
With `Cc1ncc([N+](=O)[O-])n1CCOc1ccc(C(=O)/C=C/c2cccc(Cl)c2)cc1`, the MIC came out at 1.56 mg/L (≈ 3.79 µM) in assay [1] and 3.12 mg/L (≈ 7.59 µM) in assay [2]. Besides, the Ratio in assay [5] was 4; in assay [4] it was 2. Besides, the IC50 in assay [3] is > 1000 mg/L.
As to `Cc1ncc([N+](=O)[O-])n1CCOc1ccc(C(=O)/C=C/c2ccccc2Br)cc1`, the figures for the MIC in assay [1] and in assay [2] were 3.12 mg/L (≈ 6.85 µM) and 6.25 mg/L (≈ 13.7 µM), respectively.
On the same counts, the results for `Cc1ccc(/C=C/C(=O)c2ccc(OCCn3c([N+](=O)[O-])cnc3C)cc2)cc1C` are 6.25 mg/L (≈ 15.4 µM) and 12.5 mg/L (≈ 30.8 µM).
`Cc1ncc([N+](=O)[O-])n1CCOc1ccc(C(=O)/C=C/c2cc(F)cc(F)c2)cc1`: the results for the minimum inhibitory concentration (MIC) in assay [1] and in assay [2] were 1.56 mg/L (≈ 3.77 µM) and 3.12 mg/L (≈ 7.56 µM), respectively. Besides, the Ratio is 4 in assay [5] and 2 in assay [4]. For the same compound, in assay [3], the IC50 is > 1000 mg/L.
Consider `Cc1ncc([N+](=O)[O-])n1CCOc1ccc(C(=O)/C=C/c2ccc(Cl)cc2Cl)cc1`, for which the results for the MIC in assay [1] and in assay [2] were 6.25 mg/L (≈ 14 µM) and 12.5 mg/L (≈ 28 µM), respectively.
On the same counts, the results for `Cc1ncc([N+](=O)[O-])n1CCOc1ccc(C(=O)/C=C/c2ccccc2C(F)(F)F)cc1` are 6.25 mg/L (≈ 14 µM) and 25 mg/L (≈ 56.1 µM).
As to `Cc1ncc([N+](=O)[O-])n1CCOc1ccc(C(=O)/C=C/c2cccc3ccccc23)cc1`, the results for the MIC in assay [1] and in assay [2] were 6.25 mg/L (≈ 14.6 µM) and 25 mg/L (≈ 58.5 µM), respectively.
As to `Cc1ncc([N+](=O)[O-])n1CCOc1ccc(C(=O)/C=C/c2ccccc2Cl)cc1`, the MIC in assay [1] came to 3.12 mg/L (≈ 7.59 µM); in assay [2], 12.5 mg/L (≈ 30.4 µM).
As to `Cc1ncc([N+](=O)[O-])n1CCOc1ccc(C(=O)/C=C/c2ccc(Cl)cc2)cc1`, the MIC in assay [1] and in assay [2] was 6.25 mg/L (≈ 15.2 µM) each time.
For `Cc1ncc([N+](=O)[O-])n1CCOc1ccc(C(=O)/C=C/c2ccc(C(F)(F)F)cc2)cc1`, the values for the MIC in assay [1] and in assay [2] were 3.12 mg/L (≈ 7.02 µM) and 25 mg/L (≈ 56.1 µM), respectively.
Take `Cc1ncc([N+](=O)[O-])n1CCOc1ccc(C(=O)/C=C/c2cc(F)ccc2F)cc1`: the MIC in assay [1] stood at 1.56 mg/L (≈ 3.77 µM); in assay [2] it was 6.25 mg/L (≈ 15.1 µM). For the same compound, in assay [4], the Ratio stood at 2.
Take `Cc1ncc([N+](=O)[O-])n1CCOc1ccc(C(=O)/C=C/c2ccc(Br)cc2)cc1`: the MIC in assay [1] and in assay [2] was 6.25 mg/L (≈ 13.7 µM) throughout.
As for `COc1ccc(/C=C/C(=O)c2ccc(OCCn3c([N+](=O)[O-])cnc3C)cc2)cc1OC`, the MIC in assay [1] came out at 1.56 mg/L (≈ 3.57 µM); in assay [2], 12.5 mg/L (≈ 28.6 µM). For the same compound, in assay [4], the Ratio turned out to be 8.
In the case of `Cc1ncc([N+](=O)[O-])n1CCOc1ccc(C(=O)/C=C/c2ccc(F)cc2)cc1`, the results for the MIC in assay [1] and in assay [2] were 1.56 mg/L (≈ 3.95 µM) and 6.25 mg/L (≈ 15.8 µM), respectively. Besides, the Ratio in assay [4] is reported as 2.
On the same counts, the results for `Cc1ncc([N+](=O)[O-])n1CCOc1ccc(C(=O)/C=C/c2ccc(F)c(F)c2)cc1` are 1.56 mg/L (≈ 3.77 µM), 6.25 mg/L (≈ 15.1 µM) and 2.
Consider `Cc1ncc([N+](=O)[O-])n1CCOc1ccc(C(=O)/C=C/c2cccc(Br)c2)cc1`, for which the MIC in assay [1] and in assay [2] was 3.12 mg/L (≈ 6.85 µM) in each case. In addition, the Ratio in assay [5] is recorded as 4.

(Values after ChEMBL document CHEMBL3232761, “Novel metronidazole-chalcone conjugates with potential to counter drug resistance in Trichomonas vaginalis” (Eur J Med Chem, 2014).)
